Measurements: ChEMBL document CHEMBL1275394, “Design, synthesis, and biological evaluation of novel hybrid dicaffeoyltartaric/diketo acid and tetrazole-substituted L-chicoric acid analogue inhibitors of human immunodeficiency virus type 1 integrase” (J Med Chem, 2010)
Each block holds one compound with its values, some of them ahead of it.

Experiments:
[1] = system: MT2; assay: Cytotoxicity against human MT2 cells assessed as concentration required to 5% inhibition of cell growth relative to control; assay type: cell-based
Method in brief: (§1)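 MT-2 cells were grown in RPMI-1640 without antibiotics and exposed to compound. CT50 and CT5 are the concentrations inhibiting cellular replication by 50% and 5% relative to untreated control; CT5 corresponds to 95% viable cells. Values are the mean of triplicate assays with SD.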

[2] = Cytotoxicity against human MT2 cells assessed as concentration required to 50% inhibition of cell growth relative to control; assay type: cell-based; conditions: read-out: Activity; method in brief: as §1
[3] = Inhibition of HIV NL4-3 recombinant histidine-tagged integrase 3'-end processing activity expressed in Escherichia coli BL21 (DE3); design: species or system Human immunodeficiency virus
Method in brief: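 N-terminal 6-His-tagged HIV-1 NL4-3 IN expressed in E. coli BL21 DE3 pLysS, Ni2+ affinity purified (>95%), stored at -80 °C. The 32P-labeled blunt-end V1/V2 duplex mimicking the viral LTR was incubated with IN and increasing compound concentrations at 37 °C for 1 h, in triplicate. Products were resolved by denaturing PAGE and quantified by phosphorimager. 3'-processing was read as the 21mer to 19mer conversion.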

[4] = system: Human immunodeficiency virus; assay: Antiviral activity against HIV LAI infected in human MT2 cells assessed as protection against virus-induced cytopathic effect; assay type: functional, organism-based; conditions: Human immunodeficiency virus 1, LAI
Method in brief: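 MT-2 cells were cultured in RPMI-1640 without antibiotics and infected with HIV LAI. EC50 is the concentration protecting 50% of cells from virus-induced cytopathic effect. Values are the mean of triplicate assays with SD.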

[5] = Inhibition of HIV NL4-3 recombinant histidine-tagged integrase strand transfer activity expressed in Escherichia coli BL21 (DE3); design: species or system Human immunodeficiency virus
[6] = Therapeutic index, ratio of CT50 for human MT2 cells to EC50 for HIV LAI; assay type: cell-based; conditions: read-out: TI

- IC50 [3]: 470 nM
- EC50 [4]: > 67000 nM
- IC50 [5]: 1130 nM
Structure (SMILES): O=C(O)/C(O)=C/C(=O)c1ccc(O)c(O)c1
- Activity [1]: 67 µM
- CC50 [2]: 178000 nM

- IC50 [3]: 2810 nM
- EC50 [4]: > 36000 nM
- IC50 [5]: 1890 nM
Structure (SMILES): COC(=O)/C(O)=C/C(=O)c1ccc(O)c(O)c1
- Activity [1]: 36 µM
- CC50 [2]: 182000 nM

- IC50 [3]: 1100 nM
- EC50 [4]: > 36000 nM
- IC50 [5]: 810 nM
Structure (SMILES): O=C(/C=C(\O)C(=O)O)/C=C/c1ccc(O)c(O)c1
- Activity [1]: 32 µM
- CC50 [2]: 80000 nM

- IC50 [3]: 2280 nM
- EC50 [4]: > 37500 nM
- IC50 [5]: 2550 nM
Structure (SMILES): O=C(/C=C/c1ccc(O)c(O)c1)Nc1ccccc1C(=O)/C=C(\O)C(=O)O
- Activity [1]: 23.3 µM
- CC50 [2]: 53000 nM

- IC50 [3]: 110 nM
- EC50 [4]: > 34000 nM
- IC50 [5]: 360 nM
Structure (SMILES): O=C(/C=C/c1ccc(O)c(O)c1)Nc1cccc(C(=O)/C=C(\O)C(=O)O)c1
- Activity [1]: 20.4 µM
- CC50 [2]: 52800 nM

- IC50 [3]: 210 nM
- EC50 [4]: 420 nM
- IC50 [5]: 270 nM
Structure (SMILES): NC(=O)[C@H](OC(=O)/C=C/c1ccc(O)c(O)c1)[C@@H](OC(=O)/C=C/c1ccc(O)c(O)c1)c1nnn[nH]1
- Activity [1]: 5.7 µM
- CC50 [2]: 31900 nM
- selectivity ratio [6]: > 350

- IC50 [3]: 400 nM
- EC50 [4]: > 16900 nM
- IC50 [5]: 350 nM
Structure (SMILES): O=C(/C=C/c1ccc(O)c(O)c1)Nc1ccc(C(=O)/C=C(\O)C(=O)O)cc1
- Activity [1]: 26.1 µM
- CC50 [2]: 47200 nM

Further lines, the compound ahead of its results:

Structure (SMILES): COC(=O)/C(O)=C/C(=O)c1ccc(NC(=O)/C=C/c2ccc(O)c(O)c2)cc1
- Activity [1]: 12.4 µM
- CC50 [2]: 39500 nM
- IC50 [3]: 1820 nM
- EC50 [4]: > 54000 nM
- IC50 [5]: 1380 nM

Structure (SMILES): O=C(/C=C/c1ccc(O)c(O)c1)Nc1cc(NC(=O)/C=C/c2ccc(O)c(O)c2)cc(C(=O)/C=C(\O)C(=O)O)c1
- Activity [1]: > 50.7 µM
- CC50 [2]: > 50700 nM
- IC50 [3]: 120 nM
- EC50 [4]: > 51000 nM
- IC50 [5]: 130 nM

Structure (SMILES): COC(=O)/C(O)=C/C(=O)c1cc(NC(=O)/C=C/c2ccc(O)c(O)c2)cc(NC(=O)/C=C/c2ccc(O)c(O)c2)c1
- Activity [1]: > 47.7 µM
- CC50 [2]: > 47700 nM
- IC50 [3]: 750 nM
- EC50 [4]: > 48000 nM
- IC50 [5]: 630 nM

Structure (SMILES): O=C(/C=C/c1ccc(O)c(O)c1)O[C@@H](C(=O)O)[C@@H](OC(=O)c1cccn1Cc1ccc(F)cc1)C(=O)O
- Activity [1]: 41.8 µM
- CC50 [2]: 399000 nM
- IC50 [3]: 4050 nM
- EC50 [4]: 110000 nM
- IC50 [5]: 1270 nM

Structure (SMILES): O=C(/C=C/c1ccc(O)c(O)c1)O[C@@H](c1nnn[nH]1)[C@@H](OC(=O)/C=C/c1ccc(O)c(O)c1)c1nnn[nH]1
- Activity [1]: 28.4 µM
- CC50 [2]: 422000 nM
- IC50 [3]: 340 nM
- EC50 [4]: 330 nM
- IC50 [5]: 440 nM
- selectivity ratio [6]: > 350

Structure (SMILES): O=C(O[C@@H](C(=O)O)[C@@H](O)C(=O)O)c1cccn1Cc1ccc(F)cc1
- Activity [1]: 60.8 µM
- CC50 [2]: 792000 nM
- IC50 [3]: 277000 nM
- EC50 [4]: > 170000 nM
- IC50 [5]: 47300 nM

Structure (SMILES): O=C(O[C@@H](C(=O)O)[C@@H](OC(=O)c1cccn1Cc1ccc(F)cc1)C(=O)O)c1cccn1Cc1ccc(F)cc1
- Activity [1]: 28.7 µM
- CC50 [2]: 374000 nM
- IC50 [3]: 136000 nM
- EC50 [4]: > 90500 nM
- IC50 [5]: 74200 nM

Structure (SMILES): O=C(O)C(=O)CC(=O)c1cccn1Cc1ccc(F)cc1
- Activity [1]: > 69.3 µM
- CC50 [2]: > 69300 nM
- IC50 [3]: 13000 nM
- EC50 [4]: 400 nM
- IC50 [5]: 140 nM

Structure (SMILES): O=C(/C=C/c1ccc(O)c(O)c1)OCC(OC(=O)/C=C/c1ccc(O)c(O)c1)c1nnn[nH]1 (racemic)
- Activity [1]: > 42.5 µM
- CC50 [2]: > 42500 nM
- IC50 [3]: 140 nM
- EC50 [4]: 850 nM
- IC50 [5]: 120 nM

Structure (SMILES): O=C(/C=C/c1cc(O)c(O)c(O)c1)OC(c1nnn[nH]1)C(OC(=O)/C=C/c1cc(O)c(O)c(O)c1)c1nnn[nH]1 (single isomer, unassigned)
- Activity [1]: 11.3 µM
- CC50 [2]: 48900 nM
- IC50 [3]: 390 nM
- EC50 [4]: 60 nM
- IC50 [5]: 210 nM
- selectivity ratio [6]: > 350

Structure (SMILES): O=C(/C=C/c1ccc(O)c(O)c1)O[C@@H](C(=O)O)[C@@H](O)C(=O)O [CAFTARIC ACID]
- Activity [1]: 49.6 µM
- CC50 [2]: 325000 nM
- IC50 [3]: 19100 nM
- EC50 [4]: 80500 nM
- IC50 [5]: 6080 nM

Structure (SMILES): O=C(/C=C/c1ccc(O)c(O)c1)O[C@@H](C(=O)O)[C@@H](OC(=O)/C=C/c1ccc(O)c(O)c1)C(=O)O [CICHORIC ACID]
- Activity [1]: 41 µM
- CC50 [2]: 124000 nM
- IC50 [3]: 220 nM
- EC50 [4]: 810 nM
- IC50 [5]: 270 nM
